Assay results reported in the M2OR odorant receptor database.
Residue numbers refer to the chain shown, from its start.

Tests used:
Details in all cases: stereoisomer not certain
[1] = biological target: T1, OR2T33 (Homo sapiens) (UniProt Q8NG76)
T1 sequence (whole entry): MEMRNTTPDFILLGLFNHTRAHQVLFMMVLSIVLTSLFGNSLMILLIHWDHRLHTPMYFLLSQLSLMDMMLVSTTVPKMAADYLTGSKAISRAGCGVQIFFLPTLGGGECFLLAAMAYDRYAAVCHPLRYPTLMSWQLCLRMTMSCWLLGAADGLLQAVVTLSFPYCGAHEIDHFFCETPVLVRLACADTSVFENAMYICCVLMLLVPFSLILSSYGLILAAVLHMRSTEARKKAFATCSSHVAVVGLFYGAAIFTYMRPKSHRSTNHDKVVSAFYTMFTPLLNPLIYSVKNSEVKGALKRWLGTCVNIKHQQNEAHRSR
In short: (§1)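 Transient luciferase assays in mammalian cell lines were common, though methods varied by source. The values come from published papers and their supplementary material, with extra details from the original authors when needed. Responsive refers to a measured signal the original authors judged statistically different from baseline, and non-responsive (inactive) to the remainder.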

[2] = biological target: T2, OR2T34 (Homo sapiens) (UniProt Q8NGX1)
T2 sequence (whole entry): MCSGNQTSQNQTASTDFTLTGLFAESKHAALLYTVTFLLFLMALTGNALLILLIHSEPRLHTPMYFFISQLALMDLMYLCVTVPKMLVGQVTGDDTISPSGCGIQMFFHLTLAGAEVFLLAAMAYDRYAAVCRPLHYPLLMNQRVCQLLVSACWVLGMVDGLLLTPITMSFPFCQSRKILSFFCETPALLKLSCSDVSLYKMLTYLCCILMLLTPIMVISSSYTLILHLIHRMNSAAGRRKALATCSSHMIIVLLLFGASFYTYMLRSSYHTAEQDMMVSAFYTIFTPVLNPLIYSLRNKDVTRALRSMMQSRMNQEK
In short: as §1

[3] = biological target: T3, OR2T35 (Homo sapiens) (UniProt Q8NGX2)
T3 sequence (whole entry): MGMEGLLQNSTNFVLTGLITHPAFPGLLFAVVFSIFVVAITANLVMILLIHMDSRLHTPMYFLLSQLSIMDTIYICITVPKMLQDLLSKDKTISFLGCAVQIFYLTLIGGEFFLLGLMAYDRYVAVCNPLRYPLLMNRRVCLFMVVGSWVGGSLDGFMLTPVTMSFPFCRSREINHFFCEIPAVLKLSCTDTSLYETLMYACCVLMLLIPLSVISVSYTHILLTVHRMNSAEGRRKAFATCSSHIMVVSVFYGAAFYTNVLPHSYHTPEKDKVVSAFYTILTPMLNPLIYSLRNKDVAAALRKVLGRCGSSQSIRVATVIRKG
In short: as §1

[4] = biological target: T4, OR2T4 (Homo sapiens) (UniProt Q8NH00)
T4 sequence (whole entry): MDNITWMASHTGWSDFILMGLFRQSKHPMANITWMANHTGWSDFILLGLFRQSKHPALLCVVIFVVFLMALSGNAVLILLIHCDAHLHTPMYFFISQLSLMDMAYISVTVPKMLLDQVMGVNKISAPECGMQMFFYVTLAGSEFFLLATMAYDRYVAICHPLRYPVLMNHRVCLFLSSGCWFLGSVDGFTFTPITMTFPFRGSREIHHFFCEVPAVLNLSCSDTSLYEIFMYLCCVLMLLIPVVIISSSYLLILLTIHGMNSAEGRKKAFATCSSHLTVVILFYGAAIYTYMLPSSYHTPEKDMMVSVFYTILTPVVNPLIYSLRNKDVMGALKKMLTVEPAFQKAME
In short: as §1

[5] = biological target: T5, OR2T5 (Homo sapiens) (UniProt Q6IEZ7)
T5 sequence (whole entry): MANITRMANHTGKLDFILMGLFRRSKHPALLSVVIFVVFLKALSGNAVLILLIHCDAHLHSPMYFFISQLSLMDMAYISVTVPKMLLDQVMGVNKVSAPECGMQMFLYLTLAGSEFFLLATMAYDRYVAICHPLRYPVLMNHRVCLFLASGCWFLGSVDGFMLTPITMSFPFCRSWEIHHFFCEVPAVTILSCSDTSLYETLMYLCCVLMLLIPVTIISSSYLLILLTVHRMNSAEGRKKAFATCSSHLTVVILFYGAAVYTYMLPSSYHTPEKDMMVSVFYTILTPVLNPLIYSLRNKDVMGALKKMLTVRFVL
In short: as §1

[6] = biological target: T6, OR2T6 (Homo sapiens) (UniProt Q8NHC8)
T6 sequence (whole entry): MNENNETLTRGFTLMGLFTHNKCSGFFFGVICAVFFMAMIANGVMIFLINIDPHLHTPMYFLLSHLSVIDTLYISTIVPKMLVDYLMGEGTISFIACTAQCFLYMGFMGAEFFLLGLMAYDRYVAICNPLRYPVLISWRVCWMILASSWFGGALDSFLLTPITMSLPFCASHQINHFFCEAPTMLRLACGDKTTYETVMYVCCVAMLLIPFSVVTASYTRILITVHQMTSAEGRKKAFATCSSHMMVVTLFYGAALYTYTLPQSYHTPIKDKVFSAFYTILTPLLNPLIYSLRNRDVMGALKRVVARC
In short: as §1

[7] = biological target: T7, OR2T7 (Homo sapiens) (UniProt P0C7T2)
T7 sequence (whole entry): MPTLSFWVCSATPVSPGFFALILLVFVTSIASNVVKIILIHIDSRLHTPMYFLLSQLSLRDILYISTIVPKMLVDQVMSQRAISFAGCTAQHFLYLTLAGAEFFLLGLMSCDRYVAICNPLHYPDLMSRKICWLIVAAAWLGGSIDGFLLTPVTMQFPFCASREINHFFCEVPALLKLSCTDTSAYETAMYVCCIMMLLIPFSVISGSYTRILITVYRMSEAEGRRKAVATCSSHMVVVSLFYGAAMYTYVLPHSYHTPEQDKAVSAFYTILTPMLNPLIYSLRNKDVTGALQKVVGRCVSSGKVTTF
In short: as §1

[8] = biological target: T8, OR2T8 (Homo sapiens) (UniProt A6NH00)
T8 sequence (whole entry): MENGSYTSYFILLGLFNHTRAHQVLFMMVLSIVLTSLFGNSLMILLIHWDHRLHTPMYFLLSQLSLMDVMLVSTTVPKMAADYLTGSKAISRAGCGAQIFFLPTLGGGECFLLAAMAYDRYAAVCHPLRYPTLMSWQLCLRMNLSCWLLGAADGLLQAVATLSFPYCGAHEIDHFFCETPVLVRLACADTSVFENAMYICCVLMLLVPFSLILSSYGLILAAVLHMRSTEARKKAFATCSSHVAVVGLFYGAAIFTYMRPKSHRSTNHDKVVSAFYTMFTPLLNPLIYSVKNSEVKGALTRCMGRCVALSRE
In short: as §1

[9] = biological target: T9, OR2V1 (Homo sapiens) (UniProt Q8NHB1)
T9 sequence (whole entry): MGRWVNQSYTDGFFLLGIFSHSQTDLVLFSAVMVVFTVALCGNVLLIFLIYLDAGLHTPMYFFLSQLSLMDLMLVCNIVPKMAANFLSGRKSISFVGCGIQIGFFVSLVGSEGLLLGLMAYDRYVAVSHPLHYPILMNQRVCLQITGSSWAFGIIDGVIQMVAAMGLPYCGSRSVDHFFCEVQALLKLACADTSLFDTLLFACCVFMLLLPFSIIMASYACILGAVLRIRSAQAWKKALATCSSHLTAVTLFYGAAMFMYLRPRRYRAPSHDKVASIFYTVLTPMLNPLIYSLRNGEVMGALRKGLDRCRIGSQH
In short: as §1

[10] = biological target: T10, OR2V2 (Homo sapiens) (UniProt Q96R30)
T10 sequence (whole entry): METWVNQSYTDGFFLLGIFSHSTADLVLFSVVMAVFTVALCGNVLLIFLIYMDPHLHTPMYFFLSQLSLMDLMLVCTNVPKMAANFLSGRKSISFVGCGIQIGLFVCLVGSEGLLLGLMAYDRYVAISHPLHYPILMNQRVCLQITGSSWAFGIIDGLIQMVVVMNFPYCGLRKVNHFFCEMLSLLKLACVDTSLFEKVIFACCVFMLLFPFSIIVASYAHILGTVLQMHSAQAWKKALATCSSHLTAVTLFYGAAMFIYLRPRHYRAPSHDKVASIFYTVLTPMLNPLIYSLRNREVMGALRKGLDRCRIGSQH
In short: as §1

[11] = biological target: T11, OR2W1 (Homo sapiens) (UniProt Q9Y3N9)
T11 sequence (whole entry): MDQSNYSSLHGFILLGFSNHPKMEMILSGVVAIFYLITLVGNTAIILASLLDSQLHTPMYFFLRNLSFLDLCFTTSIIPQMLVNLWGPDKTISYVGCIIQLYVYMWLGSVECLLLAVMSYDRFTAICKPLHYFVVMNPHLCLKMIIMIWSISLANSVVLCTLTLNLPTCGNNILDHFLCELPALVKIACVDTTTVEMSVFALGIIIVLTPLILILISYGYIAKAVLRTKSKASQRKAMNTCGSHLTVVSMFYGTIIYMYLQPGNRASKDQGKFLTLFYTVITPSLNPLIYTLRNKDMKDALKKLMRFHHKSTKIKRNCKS
In short: as §1

[12] = test system: T12, OR2T3 R298C
T12 sequence (whole entry): T2 sequence (whole entry) with H109Y, M202T, T204M, T214A, R239H, R267P, R298C
In short: as §1

[13] = test system: T13, OR2T3 Y109H
T13 sequence (whole entry): T2 sequence (whole entry) with M202T, T204M, T214A, R239H, R267P
In short: as §1

[14] = test system: T14, OR2T5 K13R K41M G45E
T14 sequence (whole entry): T5 sequence (whole entry) with K13R, K41M, G45E
In short: as §1

[15] = test system: T15, OR2T5 K13R L134F
T15 sequence (whole entry): T5 sequence (whole entry) with K13R, L134F
In short: as §1

[16] = test system: T16, OR2T6 C23G
T16 sequence (whole entry): T6 sequence (whole entry) with C23G
In short: as §1

[17] = test system: T17, OR2T7
T17 sequence (whole entry): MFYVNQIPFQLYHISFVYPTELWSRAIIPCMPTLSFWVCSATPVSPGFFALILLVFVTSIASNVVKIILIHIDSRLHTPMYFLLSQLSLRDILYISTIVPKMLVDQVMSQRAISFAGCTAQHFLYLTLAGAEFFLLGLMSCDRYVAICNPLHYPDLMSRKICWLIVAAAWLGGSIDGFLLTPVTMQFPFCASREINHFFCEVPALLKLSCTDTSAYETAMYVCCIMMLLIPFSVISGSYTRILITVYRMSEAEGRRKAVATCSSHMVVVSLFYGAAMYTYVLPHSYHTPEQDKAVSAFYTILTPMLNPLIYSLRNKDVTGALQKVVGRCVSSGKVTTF
In short: as §1

[18] = test system: T18, OR2W1 G96V
T18 sequence (whole entry): T11 sequence (whole entry) with G96V
In short: as §1

[19] = test system: T19, OR2W1
T19 sequence (whole entry): T11 sequence (whole entry) with D296N
In short: as §1

[20] = test system: T20, OR2W1; remark: listed apart in the source
T20 sequence (whole entry): T11 sequence (whole entry) with M81V
In short: as §1
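Note: active if original authors judged signal statistically different from baseline.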

CC1CCCCCCCCCCCCC(=O)C1 (stereo not drawn)
odorant receptor agonist call [1]: inactive | odorant receptor agonist call [2]: inactive | odorant receptor agonist call [3]: inactive | odorant receptor agonist call [4]: inactive | odorant receptor agonist call [5]: inactive | odorant receptor agonist call [6]: inactive | odorant receptor agonist call [7]: inactive | odorant receptor agonist call [8]: inactive | odorant receptor agonist call [9]: inactive | odorant receptor agonist call [10]: inactive | odorant receptor agonist call [11]: inactive

CCCCCC1C(=O)CCC1CC(=O)OC (stereo not drawn)
odorant receptor agonist call [2]: inactive

Cc1cnc(C)c(C)n1
odorant receptor agonist call [12]: inactive | odorant receptor agonist call [13]: inactive | odorant receptor agonist call [1]: inactive | odorant receptor agonist call [2]: inactive | odorant receptor agonist call [3]: inactive | odorant receptor agonist call [4]: inactive | odorant receptor agonist call [5]: inactive | odorant receptor agonist call [14]: inactive | odorant receptor agonist call [15]: inactive | odorant receptor agonist call [6]: inactive | odorant receptor agonist call [16]: inactive | odorant receptor agonist call [17]: inactive | odorant receptor agonist call [8]: inactive | odorant receptor agonist call [9]: inactive | odorant receptor agonist call [10]: inactive | odorant receptor agonist call [11]: inactive | odorant receptor agonist call [18]: inactive

CCCCC1CCC(=O)O1 (stereo not drawn)
odorant receptor agonist call [19]: active | odorant receptor agonist call [20]: active

CCC(=O)C(C)=O
odorant receptor agonist call [11]: inactive

CCCCOC(=O)C(C)OC(=O)CCC (stereo not drawn)
odorant receptor agonist call [11]: inactive

CC(C)CCO
odorant receptor agonist call [11]: inactive

CC(C)=CCCC(C)CCO (stereo not drawn)
odorant receptor agonist call [11]: active

CCC(C)CO (stereo not drawn)
odorant receptor agonist call [4]: inactive | odorant receptor agonist call [11]: active | odorant receptor agonist call [19]: active | odorant receptor agonist call [20]: active

CC(=O)OCC=C(C)C
odorant receptor agonist call [11]: active

CCc1ncc(C)nc1CC
odorant receptor agonist call [11]: inactive

CCC(S)C(C)=O (stereo not drawn)
odorant receptor agonist call [11]: inactive

CSCSC
odorant receptor agonist call [11]: inactive

CCO
odorant receptor agonist call [11]: inactive

O=c1ccc2ccccc2o1
odorant receptor agonist call [4]: inactive | odorant receptor agonist call [11]: active | odorant receptor agonist call [19]: active | odorant receptor agonist call [20]: inactive
